The source made the active and inactive calls. No cut-off for these calls is given here.
Columns and labels:
[1] = Drug metabolism in human hepatocytes assessed as hydrolysis; assay type: ADME, cell-based, Hepatocyte
[2] = biological target: Broad substrate specificity ATP-binding cassette transporter ABCG2 (Homo sapiens, UniProt Q9UNQ0); assay: Inhibition of BCRP (unknown origin) transfected in MDCK cells assessed as decrease in pitavastatin transport; assay type: cell-based
[3] = biological target: Tryptophan 2,3-dioxygenase (Homo sapiens, UniProt P48775); assay: Inhibition of human TDO2 using tryptophan as substrate after 22 mins by LC-MS/MS method
Tryptophan 2,3-dioxygenase, sequence (P48775 whole entry): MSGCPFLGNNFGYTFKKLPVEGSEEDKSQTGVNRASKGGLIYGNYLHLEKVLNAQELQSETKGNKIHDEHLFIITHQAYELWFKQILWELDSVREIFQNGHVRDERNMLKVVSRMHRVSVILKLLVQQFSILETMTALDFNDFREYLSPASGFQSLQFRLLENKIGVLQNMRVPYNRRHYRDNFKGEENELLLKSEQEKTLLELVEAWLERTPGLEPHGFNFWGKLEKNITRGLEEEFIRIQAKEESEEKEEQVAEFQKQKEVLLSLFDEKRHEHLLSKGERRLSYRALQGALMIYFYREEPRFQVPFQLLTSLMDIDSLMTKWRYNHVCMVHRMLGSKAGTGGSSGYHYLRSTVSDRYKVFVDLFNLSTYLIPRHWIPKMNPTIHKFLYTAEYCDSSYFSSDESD

Mus musculus [4] = assay: Tmax in CD-1 mouse assessed as (R)-3-(5-fluoro-1H-indol-3-yl)pyrrolidine-2,5-dione at 3 mg/kg, po; assay type: ADME, organism-based; conditions: in vivo
Cytochrome P450 2C9 [5] = biological target: T1, Cytochrome P450 2C9 (Homo sapiens, UniProt P11712); assay: Time-dependent inhibition of CYP2C9 (unknown origin); assay type: ADME
T1 sequence (P11712 whole entry): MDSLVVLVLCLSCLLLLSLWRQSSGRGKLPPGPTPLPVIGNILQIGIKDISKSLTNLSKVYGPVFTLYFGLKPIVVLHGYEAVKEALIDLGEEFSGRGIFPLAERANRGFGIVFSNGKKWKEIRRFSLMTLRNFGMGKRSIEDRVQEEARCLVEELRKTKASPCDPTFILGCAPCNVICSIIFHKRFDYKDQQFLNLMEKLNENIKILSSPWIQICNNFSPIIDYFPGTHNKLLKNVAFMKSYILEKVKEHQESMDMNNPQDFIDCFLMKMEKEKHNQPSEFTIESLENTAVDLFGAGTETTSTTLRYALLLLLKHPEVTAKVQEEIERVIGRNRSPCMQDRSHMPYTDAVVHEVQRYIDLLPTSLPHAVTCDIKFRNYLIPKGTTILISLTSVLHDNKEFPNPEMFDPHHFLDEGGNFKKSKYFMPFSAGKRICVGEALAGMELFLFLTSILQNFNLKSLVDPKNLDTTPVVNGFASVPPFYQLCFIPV

Cytochrome P450 2C19 = Cytochrome P450 2C19 (Homo sapiens, UniProt P33261); assay: Time/NADPH-dependent inhibition of CYP2C19 (unknown origin); assay type: ADME
Cytochrome P450 2C19, sequence (P33261 whole entry): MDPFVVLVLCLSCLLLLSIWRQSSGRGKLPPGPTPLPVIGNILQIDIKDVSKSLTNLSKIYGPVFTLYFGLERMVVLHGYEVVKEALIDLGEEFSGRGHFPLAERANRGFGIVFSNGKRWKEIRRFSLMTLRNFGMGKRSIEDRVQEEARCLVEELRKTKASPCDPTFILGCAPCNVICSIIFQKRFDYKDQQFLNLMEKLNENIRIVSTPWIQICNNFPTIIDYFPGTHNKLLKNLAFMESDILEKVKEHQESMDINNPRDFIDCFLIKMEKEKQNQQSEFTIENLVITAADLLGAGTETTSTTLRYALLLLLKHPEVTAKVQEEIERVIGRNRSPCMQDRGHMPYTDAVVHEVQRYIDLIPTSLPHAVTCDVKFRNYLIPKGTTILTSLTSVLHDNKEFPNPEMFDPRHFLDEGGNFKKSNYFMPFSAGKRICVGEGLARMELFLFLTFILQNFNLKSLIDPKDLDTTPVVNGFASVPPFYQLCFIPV

Mus musculus [6] = assay: AUC (infinity) in CD-1 mouse assessed as (R)-3-(5-fluoro-1H-indol-3-yl)pyrrolidine-2,5-dione at 1 mg/kg, iv by LC-MS/MS method; assay type: ADME, organism-based; set-up: dose 1 mg/kg, route intravenous, time infinity; conditions: in vivo
How it was run: (§1)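 Racemate given as a single 1 mg/kg IV dose to male CD-1 mice, Wistar-Han rats or beagle dogs (n=3 per species). Plasma levels of the (R)-enantiomer measured by chiral LC-MS/MS. Mean AUCinf, CLp, Vss and t1/2 reported.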

[7] = Drug excretion in rat urine assessed as (R)-3-(5-fluoro-1H-indol-3-yl)pyrrolidine-2,5-dione; assay type: ADME; conditions: in vivo
How it was run: (§2)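 Racemate dosed to rats (urine and bile collected) and to dogs (urine collected). The percentage of the dose excreted as unchanged (R)-enantiomer was measured.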

Canis familiaris [8] = assay: AUC (infinity) in beagle dog assessed as (R)-3-(5-fluoro-1H-indol-3-yl)pyrrolidine-2,5-dione at 3 mg/kg, po; assay type: ADME, organism-based, Canis lupus familiaris; set-up: dose 3 mg/kg, route oral, time infinity; conditions: in vivo
Mus musculus [9] = assay: Half life in CD-1 mouse assessed as (R)-3-(5-fluoro-1H-indol-3-yl)pyrrolidine-2,5-dione at 1 mg/kg, iv by LC-MS/MS method; assay type: ADME, organism-based; conditions: in vivo; how it was run: as §1
Cytochrome P450 2D6 [10] = biological target: T2, Cytochrome P450 2D6 (Homo sapiens, UniProt P10635); assay: Time-dependent inhibition of CYP2D6 (unknown origin); assay type: ADME
T2 sequence (P10635 whole entry): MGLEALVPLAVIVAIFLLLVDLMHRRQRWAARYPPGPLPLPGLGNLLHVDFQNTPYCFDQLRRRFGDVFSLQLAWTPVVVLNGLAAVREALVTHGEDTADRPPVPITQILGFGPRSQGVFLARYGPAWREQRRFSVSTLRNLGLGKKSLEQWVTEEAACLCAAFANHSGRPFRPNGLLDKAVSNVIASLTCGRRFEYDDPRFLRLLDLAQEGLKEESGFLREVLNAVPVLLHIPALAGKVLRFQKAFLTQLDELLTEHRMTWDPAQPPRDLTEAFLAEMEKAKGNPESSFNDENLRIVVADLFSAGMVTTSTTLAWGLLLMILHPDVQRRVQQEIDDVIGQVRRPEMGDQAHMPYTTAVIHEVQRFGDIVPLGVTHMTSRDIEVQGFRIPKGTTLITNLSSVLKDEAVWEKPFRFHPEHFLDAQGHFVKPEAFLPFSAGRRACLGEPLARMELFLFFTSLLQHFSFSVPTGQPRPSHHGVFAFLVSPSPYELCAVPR

Rattus norvegicus [11] = assay: Oral bioavailability in Wistar-Han rat assessed as (R)-3-(5-fluoro-1H-indol-3-yl)pyrrolidine-2,5-dione at 3 mg/kg; assay type: ADME, organism-based; conditions: in vivo
[12] = Drug excretion in dog urine assessed as (R)-3-(5-fluoro-1H-indol-3-yl)pyrrolidine-2,5-dione; assay type: ADME, Canis lupus familiaris; conditions: in vivo; how it was run: as §2
Panc02 = assay: Antitumor activity against mouse Pan02 tumor model administered as monotherapy; assay type: functional
Cytochrome P450 2D6 [13] = biological target: T2, Cytochrome P450 2D6; assay: Time/NADPH-dependent inhibition of CYP2D6 (unknown origin); assay type: ADME
Cytochrome P450 3A4 = Cytochrome P450 3A4 (Homo sapiens, UniProt P08684); assay: Time-dependent inhibition of CYP3A4 (unknown origin); assay type: ADME
Cytochrome P450 3A4, sequence (P08684 whole entry): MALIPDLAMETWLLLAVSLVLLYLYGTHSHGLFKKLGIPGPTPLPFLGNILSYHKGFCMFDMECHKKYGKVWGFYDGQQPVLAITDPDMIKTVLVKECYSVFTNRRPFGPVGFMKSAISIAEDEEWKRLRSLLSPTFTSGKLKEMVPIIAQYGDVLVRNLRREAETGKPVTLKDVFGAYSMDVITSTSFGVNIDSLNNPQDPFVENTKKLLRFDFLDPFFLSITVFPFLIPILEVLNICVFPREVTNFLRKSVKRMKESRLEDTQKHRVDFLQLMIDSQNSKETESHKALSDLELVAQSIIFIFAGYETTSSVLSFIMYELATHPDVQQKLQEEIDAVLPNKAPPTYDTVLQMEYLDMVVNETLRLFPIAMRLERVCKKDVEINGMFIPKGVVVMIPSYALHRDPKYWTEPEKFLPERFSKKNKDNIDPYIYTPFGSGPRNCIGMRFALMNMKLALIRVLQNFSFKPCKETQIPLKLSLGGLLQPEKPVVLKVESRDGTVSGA

Hepatocyte = assay: Induction of CYP2B6 mRNA expression in human hepatocytes at <100 uM; assay type: ADME, cell-based
[14] = Intrinsic apparent clearance in mouse hepatocytes assessed per million cells; assay type: ADME, cell-based, Hepatocyte
CT26 [15] = assay: Antitumor activity against mouse CT26 tumor model administered as monotherapy; assay type: functional
[16] = Inhibition of human p-gp transfected in MDCK cells assessed as decrease in digoxin transport; assay type: cell-based
Rattus norvegicus [17] = assay: Tmax in Wistar-Han rat assessed as (R)-3-(5-fluoro-1H-indol-3-yl)pyrrolidine-2,5-dione at 3 mg/kg, po; assay type: ADME, organism-based; conditions: in vivo
Cytochrome P450 1A2 [18] = biological target: T3, Cytochrome P450 1A2 (Homo sapiens, UniProt P05177); assay: Time/NADPH-dependent inhibition of CYP1A2 (unknown origin); assay type: ADME
T3 sequence (P05177 whole entry): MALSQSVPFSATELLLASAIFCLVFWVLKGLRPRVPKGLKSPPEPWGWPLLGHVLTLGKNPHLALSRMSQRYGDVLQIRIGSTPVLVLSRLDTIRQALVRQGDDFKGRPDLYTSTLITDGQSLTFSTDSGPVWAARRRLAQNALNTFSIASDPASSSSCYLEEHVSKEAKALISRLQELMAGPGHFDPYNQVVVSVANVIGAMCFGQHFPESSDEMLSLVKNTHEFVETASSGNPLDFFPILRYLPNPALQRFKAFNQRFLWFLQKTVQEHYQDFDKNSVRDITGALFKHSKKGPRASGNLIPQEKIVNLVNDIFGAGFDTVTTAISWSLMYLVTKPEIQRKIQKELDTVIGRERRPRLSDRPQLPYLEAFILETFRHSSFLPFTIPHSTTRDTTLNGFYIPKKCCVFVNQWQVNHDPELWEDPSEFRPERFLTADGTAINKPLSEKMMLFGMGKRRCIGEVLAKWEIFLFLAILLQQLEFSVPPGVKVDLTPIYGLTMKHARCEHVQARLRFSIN

Canis familiaris [19] = assay: Tmax in beagle dog assessed as (R)-3-(5-fluoro-1H-indol-3-yl)pyrrolidine-2,5-dione at 3 mg/kg, po; assay type: ADME, organism-based, Canis lupus familiaris; conditions: in vivo
Cytochrome P450 2C9 [20] = biological target: T1, Cytochrome P450 2C9; assay: Inhibition of CYP2C9 (unknown origin); assay type: ADME
Canis familiaris [21] = assay: Oral bioavailability in beagle dog assessed as (R)-3-(5-fluoro-1H-indol-3-yl)pyrrolidine-2,5-dione at 3 mg/kg; assay type: ADME, organism-based, Canis lupus familiaris; conditions: in vivo
Mus musculus [22] = assay: In vivo inhibition of human IDO-1 expressed in non-tumor-bearing mouse assessed as reduction in plasma L-kynurenine levels at >= 200 mg/kg after 1 hr relative to control; assay type: functional
[23] = Intrinsic apparent clearance in rat hepatocytes assessed per million cells; assay type: ADME, cell-based, Hepatocyte
B16-F10 = assay: Antitumor activity against mouse B16/F10 tumor model administered as monotherapy; assay type: functional
Mus musculus [24] = assay: Cmax in CD-1 mouse assessed as (R)-3-(5-fluoro-1H-indol-3-yl)pyrrolidine-2,5-dione at 3 mg/kg, po; assay type: ADME, organism-based; set-up: dose 3 mg/kg, route oral; conditions: in vivo
CT26 [25] = assay: Antitumor activity against mouse CT26 tumor model administered as […] co-treated with anti-PDL1 mAb; assay type: functional
Canis familiaris [26] = assay: Cmax in beagle dog assessed as (R)-3-(5-fluoro-1H-indol-3-yl)pyrrolidine-2,5-dione at 3 mg/kg, po; assay type: ADME, organism-based, Canis lupus familiaris; set-up: dose 3 mg/kg, route oral; conditions: in vivo
[27] = Drug metabolism in dog hepatocytes assessed as hydrolysis; assay type: ADME, cell-based, Canis lupus familiaris, Hepatocyte
Cytochrome P450 2C9 [28] = biological target: T1, Cytochrome P450 2C9; assay: Time/NADPH-dependent inhibition of CYP2C9 (unknown origin); assay type: ADME
Rattus norvegicus [29] = assay: AUC (infinity) in Wistar-Han rat assessed as (R)-3-(5-fluoro-1H-indol-3-yl)pyrrolidine-2,5-dione at 3 mg/kg, po; assay type: ADME, organism-based; set-up: dose 3 mg/kg, route oral, time infinity; conditions: in vivo
Cytochrome P450 1A2 [30] = biological target: T3, Cytochrome P450 1A2; assay: Inhibition of CYP1A2 (unknown origin); assay type: ADME

Broad substrate specificity ATP-binding cassette transporter ABCG2, sequence (Q9UNQ0 whole entry): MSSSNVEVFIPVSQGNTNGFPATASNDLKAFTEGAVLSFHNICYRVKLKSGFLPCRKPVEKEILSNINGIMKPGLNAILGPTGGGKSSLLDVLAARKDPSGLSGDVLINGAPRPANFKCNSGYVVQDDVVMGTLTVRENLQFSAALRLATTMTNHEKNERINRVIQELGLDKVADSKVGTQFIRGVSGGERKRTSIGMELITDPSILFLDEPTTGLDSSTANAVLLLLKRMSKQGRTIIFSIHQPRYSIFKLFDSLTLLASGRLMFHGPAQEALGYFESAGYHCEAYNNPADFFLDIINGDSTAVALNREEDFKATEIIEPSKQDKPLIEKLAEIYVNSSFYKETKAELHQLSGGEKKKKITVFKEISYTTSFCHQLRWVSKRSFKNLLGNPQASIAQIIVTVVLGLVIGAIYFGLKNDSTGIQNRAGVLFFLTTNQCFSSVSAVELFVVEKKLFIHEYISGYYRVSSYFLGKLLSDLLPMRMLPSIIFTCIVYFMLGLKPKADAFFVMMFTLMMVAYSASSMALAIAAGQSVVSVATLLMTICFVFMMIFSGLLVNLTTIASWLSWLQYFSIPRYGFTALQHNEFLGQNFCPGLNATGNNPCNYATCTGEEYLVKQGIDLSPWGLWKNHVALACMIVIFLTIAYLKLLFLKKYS

O=C1CC(c2c[nH]c3ccc(F)cc23)C(=O)N1 (stereo not given) [PF-06840003]
Drug metabolism [1]: Metabolite_Detected
IC50 [2]: 65.4 µM
IC50 [3]: 140 µM
Tmax (Mus musculus [4]): 34.8 min
TDI (Cytochrome P450 2C9 [5]): Not Active
inhibition (INH) (Cytochrome P450 2C19): Not Active
AUC (Mus musculus [6]): 1160 ng·h/mL
Drug excretion [7]: < 1 %ID
AUC (Canis familiaris [8]): 237 ng·h/mL
t1/2 (Mus musculus [9]): 150 min
TDI (Cytochrome P450 2D6 [10]): Not Active
F (Rattus norvegicus [11]): 94%
Drug excretion [12]: < 1 %ID
Activity (Panc02): Active
inhibition (INH) (Cytochrome P450 2D6 [13]): Not Active
TDI (Cytochrome P450 3A4): Not Active
Activity (Hepatocyte): Not Active
CLH(app) [14]: 2.4 µL/min
Activity (CT26 [15]): Active
IC50 [16]: > 300 µM
Tmax (Rattus norvegicus [17]): 78 min
inhibition (INH) (Cytochrome P450 1A2 [18]): Not Active
Tmax (Canis familiaris [19]): 15 min
IC50 (Cytochrome P450 2C9 [20]): > 100 µM
F (Canis familiaris [21]): 18.6%
inhibition (INH) (Mus musculus [22]): >=54%
CLH(app) [23]: 2.3 µL/min
Activity (B16-F10): Active
Cmax (Mus musculus [24]): 538 ng/mL
Activity (CT26 [25]): Active
Cmax (Canis familiaris [26]): 219 ng/mL
Drug metabolism [27]: Metabolite_Detected
inhibition (INH) (Cytochrome P450 2C9 [28]): Not Active
AUC (Rattus norvegicus [29]): 6940 ng·h/mL
IC50 (Cytochrome P450 1A2 [30]): > 100 µM
